Experimental data published in ChEMBL document CHEMBL3585295, “Synthesis and discovery of (I-3,II-3)-biacacetin as a novel non-zinc binding inhibitor of MMP-2 and MMP-9” (Bioorg Med Chem, 2015).
Calls of active or inactive are those of the source. No cut-off for these calls is given here.

Key:
[1] = biological target: 72 kDa type IV collagenase (Homo sapiens) (UniProt P08253); test: Inhibition of MMP-2 activity in human HT1080 cells by gelatin zymography; type: cell-based; conditions: HT-1080
How it was run: (§1)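 HT1080 human fibrosarcoma cells grown in DMEM with 10% FBS; cells treated with compound, 0.5% DMSO as vehicle control, dose series 2.5–10 µM. Conditioned media run on 10% polyacrylamide/0.4% SDS gels containing 2 mg/ml gelatin, non-reducing, 120 V 150 min. Gels washed in 2.5% Triton X-100 30 min, developed overnight at 37 °C (50 mM Tris–HCl pH 7.6, 200 mM NaCl, 5 mM CaCl2, 0.2% Brij-35). Bands quantified densitometrically as % inhibition; triplicates, three independent experiments.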

[2] = biological target: Matrix metalloproteinase-9 (Homo sapiens) (UniProt P14780); test: Inhibition of MMP-9 activity in human HT1080 cells by gelatin zymography; type: cell-based; conditions: HT-1080; how it was run: as §1
[3] = biological target: 72 kDa type IV collagenase (Homo sapiens) (UniProt P08253); test: Inhibition of MMP-2 activity in human HT1080 cells at 10 uM by gelatin zymography; type: cell-based; conditions: HT-1080; how it was run: as §1
[4] = biological target: Matrix metalloproteinase-9 (Homo sapiens) (UniProt P14780); test: Inhibition of MMP-9 activity in human HT1080 cells at 10 uM by gelatin zymography; type: cell-based; conditions: HT-1080; how it was run: as §1
[5] = biological target: Matrix metalloproteinase 2/9 (Homo sapiens) (UniProt P08253+P14780); test: Inhibition of MMP2/9 in human HT1080 cells assessed as reduction in degradation of fluorescien gelatin at 5 uM after 24 hrs by gelatin degradation assay; type: cell-based; conditions: HT-1080
How it was run: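 HT1080 cells exposed to 5 µM compound for 24 h at 37 °C on fluorescent gelatin. Cells then fixed, mounted in antifade reagent and imaged by inverted fluorescence microscopy. Degradation of the fluorescent gelatin compared with control.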

[6] = Cytotoxicity against human HT1080 cells up to 7.5 uM; type: cell-based; conditions: ht-1080
[7] = biological target: 72 kDa type IV collagenase (Homo sapiens) (UniProt P08253); test: Inhibition of MMP-2 activity in human HT1080 cells at 5 uM by gelatin zymography; type: cell-based; conditions: HT-1080; how it was run: as §1
[8] = biological target: Matrix metalloproteinase-9 (Homo sapiens) (UniProt P14780); test: Inhibition of MMP-9 activity in human HT1080 cells at 5 uM by gelatin zymography; type: cell-based; conditions: HT-1080; how it was run: as §1
HT-1080 = test: Inhibition of cell migration in human HT1080 cells at 5 uM after 24 hrs by transwell migration assay; type: functional, cell-based
How it was run: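 Transwell migration: 8 × 10^4 HT1080 cells in serum-free medium with compound placed in upper chamber; lower chamber held DMEM with 10% FBS as attractant. After 24 h, non-migrated cells swabbed off; migrated cells stained with crystal violet and counted in five random fields, expressed as % of control.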

Sequence of 72 kDa type IV collagenase (Homo sapiens) (P08253 110-660 limits assumed): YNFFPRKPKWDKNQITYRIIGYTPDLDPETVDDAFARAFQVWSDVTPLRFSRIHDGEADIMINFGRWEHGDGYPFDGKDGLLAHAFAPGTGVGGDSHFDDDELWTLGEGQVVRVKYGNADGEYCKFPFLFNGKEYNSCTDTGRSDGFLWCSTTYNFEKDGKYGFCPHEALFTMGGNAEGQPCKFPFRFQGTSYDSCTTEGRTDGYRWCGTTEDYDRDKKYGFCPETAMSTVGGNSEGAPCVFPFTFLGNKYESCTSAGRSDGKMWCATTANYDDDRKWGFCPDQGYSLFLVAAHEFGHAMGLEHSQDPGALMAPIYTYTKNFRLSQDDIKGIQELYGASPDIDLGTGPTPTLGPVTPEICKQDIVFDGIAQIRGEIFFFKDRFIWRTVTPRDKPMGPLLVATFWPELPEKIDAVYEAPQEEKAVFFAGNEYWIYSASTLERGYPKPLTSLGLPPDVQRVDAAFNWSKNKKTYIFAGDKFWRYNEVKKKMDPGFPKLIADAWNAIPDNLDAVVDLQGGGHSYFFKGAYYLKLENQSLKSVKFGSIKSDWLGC
Sequence of Matrix metalloproteinase-9 (Homo sapiens) (P14780 whole entry): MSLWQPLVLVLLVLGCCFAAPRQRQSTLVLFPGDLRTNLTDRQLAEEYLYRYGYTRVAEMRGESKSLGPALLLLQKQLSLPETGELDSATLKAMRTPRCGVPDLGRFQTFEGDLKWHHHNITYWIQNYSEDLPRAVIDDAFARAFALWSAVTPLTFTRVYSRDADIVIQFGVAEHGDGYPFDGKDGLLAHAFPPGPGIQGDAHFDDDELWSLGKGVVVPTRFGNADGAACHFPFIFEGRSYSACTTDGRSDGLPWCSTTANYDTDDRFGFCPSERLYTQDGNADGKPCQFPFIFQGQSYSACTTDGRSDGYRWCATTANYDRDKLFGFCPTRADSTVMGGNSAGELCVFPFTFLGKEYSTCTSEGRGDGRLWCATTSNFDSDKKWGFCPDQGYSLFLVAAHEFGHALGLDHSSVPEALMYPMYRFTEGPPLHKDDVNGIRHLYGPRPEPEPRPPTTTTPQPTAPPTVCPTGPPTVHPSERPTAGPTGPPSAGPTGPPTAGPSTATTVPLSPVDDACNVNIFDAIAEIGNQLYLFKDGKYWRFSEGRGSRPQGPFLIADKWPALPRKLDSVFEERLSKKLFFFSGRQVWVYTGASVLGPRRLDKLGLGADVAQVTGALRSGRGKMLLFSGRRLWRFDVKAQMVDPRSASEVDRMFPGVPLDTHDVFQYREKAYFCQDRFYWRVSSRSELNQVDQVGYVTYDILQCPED
Sequence of Matrix metalloproteinase 2/9 (Homo sapiens) (P08253 whole entry, looked up): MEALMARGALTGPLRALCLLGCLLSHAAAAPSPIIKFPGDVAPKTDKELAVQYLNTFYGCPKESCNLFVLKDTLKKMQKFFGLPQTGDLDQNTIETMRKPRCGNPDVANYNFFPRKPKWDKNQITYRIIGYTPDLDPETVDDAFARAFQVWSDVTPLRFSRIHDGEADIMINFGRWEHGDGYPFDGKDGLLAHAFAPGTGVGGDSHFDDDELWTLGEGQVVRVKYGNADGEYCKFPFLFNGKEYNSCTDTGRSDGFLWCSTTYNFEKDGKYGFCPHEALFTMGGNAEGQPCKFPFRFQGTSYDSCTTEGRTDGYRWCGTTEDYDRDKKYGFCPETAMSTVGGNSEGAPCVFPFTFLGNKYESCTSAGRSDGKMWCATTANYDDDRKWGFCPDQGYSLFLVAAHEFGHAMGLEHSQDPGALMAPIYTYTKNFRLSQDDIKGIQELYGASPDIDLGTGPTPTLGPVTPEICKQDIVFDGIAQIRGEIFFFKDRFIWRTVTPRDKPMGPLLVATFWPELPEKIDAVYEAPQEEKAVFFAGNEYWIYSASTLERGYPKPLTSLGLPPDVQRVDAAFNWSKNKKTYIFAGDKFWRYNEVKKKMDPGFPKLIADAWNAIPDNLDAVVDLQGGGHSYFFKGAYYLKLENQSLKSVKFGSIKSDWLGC
Sequence of Matrix metalloproteinase 2/9 (Homo sapiens) (P14780 whole entry, looked up): as the sequence (P14780 whole entry) above

Structure (SMILES) | inhibition [1] | inhibition [2] | inhibition [3] | also measured
COc1cc(OC)c2c(=O)c(-c3c(-c4ccccc4)oc4cc(OC)cc(OC)c4c3=O)c(-c3ccccc3)oc2c1 | inactive | inactive | – | –
O=c1c(-c2c(-c3ccccc3)oc3cc(O)ccc3c2=O)c(-c2ccccc2)oc2cc(O)ccc12 | – | – | inactive | inhibition [4]: inactive
O=c1c(-c2c(/C=C/c3ccccc3)oc3ccccc3c2=O)c(/C=C/c2ccccc2)oc2ccccc12 | – | – | inactive | inhibition [4]: inactive
COc1ccccc1-c1oc2ccccc2c(=O)c1-c1c(-c2ccccc2OC)oc2ccccc2c1=O | inactive | inactive | – | –
COc1ccc(-c2cc(=O)c3c(O)cc(O)cc3o2)cc1 | – | – | – | inhibition [7]: inactive; inhibition [8]: inactive
O=c1c(-c2c(-c3ccco3)oc3ccccc3c2=O)c(-c2ccco2)oc2ccccc12 | – | – | Active | –

Now from value to molecule, other results behind:

inhibition [1] | inhibition [2] | inhibition [3] | Structure (SMILES) | also measured
inactive | inactive | – | COc1ccc(-c2oc3ccccc3c(=O)c2-c2c(-c3ccc(OC)cc3)oc3ccccc3c2=O)cc1 | –
Dose-dependent effect | Dose-dependent effect | 90% | COc1ccc(-c2oc3cc(O)cc(O)c3c(=O)c2-c2c(-c3ccc(OC)cc3)oc3cc(O)cc(O)c3c2=O)cc1 | inhibition [4]: 90%; inhibition [5]: Active; Activity [6]: Non-toxic; inhibition [7]: 60%; inhibition [8]: 90%; inhibition (HT-1080): Active
inactive | inactive | – | COc1ccc2c(=O)c(-c3c(-c4ccccc4)oc4cc(OC)ccc4c3=O)c(-c3ccccc3)oc2c1 | –
– | – | Active | COc1ccc(-c2oc3cc(O)cc(O)c3c(=O)c2-c2c(-c3ccc(OC)c(OC)c3)oc3cc(O)cc(O)c3c2=O)cc1OC | –
inactive | inactive | – | COc1ccc(-c2oc3cc(OC)cc(OC)c3c(=O)c2-c2c(-c3ccc(OC)cc3)oc3cc(OC)cc(OC)c3c2=O)cc1 | –
